Test results: ChEMBL document CHEMBL2375313, “Synthesis, in vitro antitumor evaluation and DNA-binding study of novel tetrahydroquinolines and some derived tricyclic and tetracyclic ring systems” (Eur J Med Chem, 2013)

How the values were obtained:
Assay type in all cases: functional
[1] = system: HOP-92; assay: Cytotoxicity against human HOP92 cells assessed as growth inhibition at 10 uM after 48 hrs by sulphorhodamine B assay; conditions: HOP-92, 48 h, read-out: GI
Method in brief: (§1)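 NCI-60 one-dose screen per the NCI Drug Evaluation Branch protocol. Cells given a single 10 µM concentration with 48 h continuous exposure. Growth estimated by sulphorhodamine B protein assay. Result expressed as percentage growth inhibition relative to untreated growth.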

[2] = system: NCI-H23; assay: Cytotoxicity against human NCI-H23 cells assessed as growth inhibition at 10 uM after 48 hrs by sulphorhodamine B assay; conditions: NCI-H23, 48 h, read-out: GI; method in brief: as §1
[3] = Cytotoxicity against human EKVX cells assessed as growth inhibition at 10 uM after 48 hrs by sulphorhodamine B assay; conditions: read-out: GI; method in brief: as §1
[4] = system: A549; assay: Cytotoxicity against human A549 cells assessed as growth inhibition at 10 uM after 48 hrs by sulphorhodamine B assay; conditions: A549, 48 h, read-out: GI; method in brief: as §1
[5] = system: NCI/ADR-RES; assay: Cytotoxicity against human NCI/ADR-RES cells assessed as growth inhibition at 10 uM after 48 hrs by sulphorhodamine B assay; conditions: read-out: GI; method in brief: as §1
[6] = system: SNB-75; assay: Cytotoxicity against human SNB75 cells assessed as growth inhibition at 10 uM after 48 hrs by sulphorhodamine B assay; conditions: SNB-75, 48 h, read-out: GI; method in brief: as §1
[7] = system: U-251; assay: Cytotoxicity against human U251 cells assessed as growth inhibition at 10 uM after 48 hrs by sulphorhodamine B assay; conditions: U-251, 48 h, read-out: GI; method in brief: as §1
[8] = system: SNB-19; assay: Cytotoxicity against human SNB19 cells assessed as growth inhibition at 10 uM after 48 hrs by sulphorhodamine B assay; conditions: SNB-19, 48 h, read-out: GI; method in brief: as §1
[9] = system: SF-295; assay: Cytotoxicity against human SF295 cells assessed as growth inhibition at 10 uM after 48 hrs by sulphorhodamine B assay; conditions: SF-295, 48 h, read-out: GI; method in brief: as §1
[10] = system: DU-145; assay: Cytotoxicity against human DU145 cells assessed as growth inhibition at 10 uM after 48 hrs by sulphorhodamine B assay; conditions: DU-145, 48 h, read-out: GI; method in brief: as §1
[11] = system: SF-268; assay: Cytotoxicity against human SF268 cells assessed as growth inhibition at 10 uM after 48 hrs by sulphorhodamine B assay; conditions: SF-268, 48 h, read-out: GI; method in brief: as §1
[12] = system: PC-3; assay: Cytotoxicity against human PC3 cells assessed as growth inhibition at 10 uM after 48 hrs by sulphorhodamine B assay; conditions: PC-3, 48 h, read-out: GI; method in brief: as §1
[13] = system: UACC-62; assay: Cytotoxicity against human UACC62 cells assessed as growth inhibition at 10 uM after 48 hrs by sulphorhodamine B assay; conditions: UACC-62, 48 h, read-out: GI; method in brief: as §1
[14] = system: SK-MEL-2; assay: Cytotoxicity against human SK-MEL-2 cells assessed as growth inhibition at 10 uM after 48 hrs by sulphorhodamine B assay; conditions: SK-MEL-2, 48 h, read-out: GI; method in brief: as §1
[15] = system: SK-MEL-5; assay: Cytotoxicity against human SK-MEL-5 cells assessed as growth inhibition at 10 uM after 48 hrs by sulphorhodamine B assay; conditions: SK-MEL-5, 48 h, read-out: GI; method in brief: as §1
[16] = system: M14; assay: Cytotoxicity against human M14 cells assessed as growth inhibition at 10 uM after 48 hrs by sulphorhodamine B assay; conditions: M14, 48 h, read-out: GI; method in brief: as §1
[17] = system: LOX IMVI; assay: Cytotoxicity against human LOXIMVI cells assessed as growth inhibition at 10 uM after 48 hrs by sulphorhodamine B assay; conditions: read-out: GI; method in brief: as §1
[18] = system: UO-31; assay: Cytotoxicity against human UO31 cells assessed as growth inhibition at 10 uM after 48 hrs by sulphorhodamine B assay; conditions: UO-31, 48 h, read-out: GI; method in brief: as §1
[19] = system: CAKI-1; assay: Cytotoxicity against human Caki1 cells assessed as growth inhibition at 10 uM after 48 hrs by sulphorhodamine B assay; conditions: CAKI-1, 48 h, read-out: GI; method in brief: as §1
[20] = system: RXF 393; assay: Cytotoxicity against human RXF393 cells assessed as growth inhibition at 10 uM after 48 hrs by sulphorhodamine B assay; conditions: RXF 393, 48 h, read-out: GI; method in brief: as §1
[21] = system: ACHN; assay: Cytotoxicity against human ACHN cells assessed as growth inhibition at 10 uM after 48 hrs by sulphorhodamine B assay; conditions: read-out: GI; method in brief: as §1
[22] = system: SR; assay: Cytotoxicity against human SR cells assessed as growth inhibition at 10 uM after 48 hrs by sulphorhodamine B assay; conditions: read-out: GI; method in brief: as §1
[23] = system: A498; assay: Cytotoxicity against human A498 cells assessed as growth inhibition at 10 uM after 48 hrs by sulphorhodamine B assay; conditions: A498, 48 h, read-out: GI; method in brief: as §1
[24] = system: RPMI-8226; assay: Cytotoxicity against human RPMI8226 cells assessed as growth inhibition at 10 uM after 48 hrs by sulphorhodamine B assay; conditions: RPMI-8226, 48 h, read-out: GI; method in brief: as §1
[25] = system: MOLT-4; assay: Cytotoxicity against human MOLT4 cells assessed as growth inhibition at 10 uM after 48 hrs by sulphorhodamine B assay; conditions: MOLT-4, 48 h, read-out: GI; method in brief: as §1
[26] = system: K562; assay: Cytotoxicity against human K562 cells assessed as growth inhibition at 10 uM after 48 hrs by sulphorhodamine B assay; conditions: K562, 48 h, read-out: GI; method in brief: as §1
[27] = system: HL-60(TB); assay: Cytotoxicity against human HL-60(TB) cells assessed as growth inhibition at 10 uM after 48 hrs by sulphorhodamine B assay; conditions: HL-60, 48 h, read-out: GI
Method in brief: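 NCI-60 one-dose primary screen run to the Drug Evaluation Branch protocol. Cells are exposed to a single 10 µM concentration for 48 h continuously, and growth is read by SRB protein assay. Data are reported as percent growth of treated cells, expressed as % growth inhibition.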

[28] = system: SK-OV-3; assay: Cytotoxicity against human SKOV3 cells assessed as growth inhibition at 10 uM after 48 hrs by sulphorhodamine B assay; conditions: SK-OV-3, 48 h, read-out: GI; method in brief: as §1
[29] = system: CCRF-CEM; assay: Cytotoxicity against human CCRF-CEM cells assessed as growth inhibition at 10 uM after 48 hrs by sulphorhodamine B assay; conditions: read-out: GI; method in brief: as §1
[30] = system: OVCAR-5; assay: Cytotoxicity against human OVCAR5 cells assessed as growth inhibition at 10 uM after 48 hrs by sulphorhodamine B assay; conditions: OVCAR-5, 48 h, read-out: GI; method in brief: as §1
[31] = system: OVCAR-4; assay: Cytotoxicity against human OVCAR4 cells assessed as growth inhibition at 10 uM after 48 hrs by sulphorhodamine B assay; conditions: OVCAR-4, 48 h, read-out: GI; method in brief: as §1
[32] = system: IGROV-1; assay: Cytotoxicity against human IGROV1 cells assessed as growth inhibition at 10 uM after 48 hrs by sulphorhodamine B assay; conditions: IGROV-1, 48 h, read-out: GI; method in brief: as §1
[33] = system: T47D; assay: Cytotoxicity against human T47D cells assessed as growth inhibition at 10 uM after 48 hrs by sulphorhodamine B assay; conditions: read-out: GI; method in brief: as §1
[34] = system: Hs-578T; assay: Cytotoxicity against human Hs578T cells assessed as growth inhibition at 10 uM after 48 hrs by sulphorhodamine B assay; conditions: read-out: GI; method in brief: as §1
[35] = system: NCI-H522; assay: Cytotoxicity against human NCI-H522 cells assessed as growth inhibition at 10 uM after 48 hrs by sulphorhodamine B assay; conditions: NCI-H522, 48 h, read-out: GI; method in brief: as §1
[36] = system: HT-29; assay: Cytotoxicity against human HT-29 cells assessed as growth inhibition at 10 uM after 48 hrs by sulphorhodamine B assay; conditions: HT-29, 48 h, read-out: GI; method in brief: as §1
[37] = system: MCF7; assay: Cytotoxicity against human MCF7 cells assessed as growth inhibition at 10 uM after 48 hrs by sulphorhodamine B assay; conditions: MCF7, 48 h, read-out: GI; method in brief: as §1
[38] = system: MDA-MB-435; assay: Cytotoxicity against human MDA-MB-435 cells assessed as growth inhibition at 10 uM after 48 hrs by sulphorhodamine B assay; conditions: MDA-MB-435, 48 h, read-out: GI; method in brief: as §1
[39] = system: HCT-15; assay: Cytotoxicity against human HCT15 cells assessed as growth inhibition at 10 uM after 48 hrs by sulphorhodamine B assay; conditions: HCT-15, 48 h, read-out: GI; method in brief: as §1
[40] = system: MDA-MB-468; assay: Cytotoxicity against human MDA-MB-468 cells assessed as growth inhibition at 10 uM after 48 hrs by sulphorhodamine B assay; conditions: MDA-MB-468, 48 h, read-out: GI; method in brief: as §1
[41] = system: HCT-116; assay: Cytotoxicity against human HCT116 cells assessed as growth inhibition at 10 uM after 48 hrs by sulphorhodamine B assay; conditions: HCT-116, 48 h, read-out: GI; method in brief: as §1

For `COc1ccc(-c2c3c(nc4nc(C)[nH]c(=O)c24)C(C)CCC3)cc1` (stereo unspecified), the inhibition of growth at 10 µM [1] was 21.3%, the inhibition of growth at 10 µM [2] was under 10% and the inhibition of growth at 10 µM [3] was under 10%. It also gave an inhibition of growth at 10 µM [4] of 10%, an inhibition of growth at 10 µM [5] of under 10% and an inhibition of growth at 10 µM [6] of under 10%. For the same molecule, the inhibition of growth at 10 µM [7] was under 10%, the inhibition of growth at 10 µM [8] was under 10% and the inhibition of growth at 10 µM [9] was under 10%. The inhibition of growth at 10 µM [10] was under 10%, the inhibition of growth at 10 µM [11] was under 10% and the inhibition of growth at 10 µM [12] was 14.2%. It also gave an inhibition of growth at 10 µM [13] of 14.8%, an inhibition of growth at 10 µM [14] of under 10% and an inhibition of growth at 10 µM [15] of 13.6%. The inhibition of growth at 10 µM [16] was under 10%, the inhibition of growth at 10 µM [17] was 17.3% and the inhibition of growth at 10 µM [18] was under 10%. The inhibition of growth at 10 µM [19] was under 10%, the inhibition of growth at 10 µM [20] was 12.5% and the inhibition of growth at 10 µM [21] was 11.3%. For the same molecule, the inhibition of growth at 10 µM [22] was 46.8%, the inhibition of growth at 10 µM [23] was under 10% and the inhibition of growth at 10 µM [24] was 21.8%. It also gave an inhibition of growth at 10 µM [25] of 23.3%, an inhibition of growth at 10 µM [26] of 11.2% and an inhibition of growth at 10 µM [27] of under 10%. It also gave an inhibition of growth at 10 µM [28] of under 10%, an inhibition of growth at 10 µM [29] of 16.5% and an inhibition of growth at 10 µM [30] of 11.4%. The inhibition of growth at 10 µM [31] was under 10%, the inhibition of growth at 10 µM [32] was under 10% and the inhibition of growth at 10 µM [33] was 18.2%. It also gave an inhibition of growth at 10 µM [34] of under 10%, an inhibition of growth at 10 µM [35] of 22% and an inhibition of growth at 10 µM [36] of under 10%. It also gave an inhibition of growth at 10 µM [37] of under 10%, an inhibition of growth at 10 µM [38] of 19% and an inhibition of growth at 10 µM [39] of 11%. It also gave an inhibition of growth at 10 µM [40] of under 10% and an inhibition of growth at 10 µM [41] of under 10%.
